Measured values as given in ChEMBL document CHEMBL4359883, “4(1H)-quinolone derivatives overcome acquired resistance to anti-microtubule agents by targeting the colchicine site of β-tubulin” (Eur J Med Chem, 2019).
The source made the active and inactive calls. No cut-off for these calls is given here.

How the values were obtained:
[1] = Cytotoxicity against human NHFB cells assessed as reduction in cell viability after 72 hrs by MTS assay; type: cell-based
In short: (§1)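 Cells plated at 2000 per well, cultured overnight, then exposed to a range of compound concentrations for 72 h. MTS reagent added, 1–4 h at 37 °C, absorbance read at 490 nm. Mean of three determinations.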

Tubulin (Homo sapiens) [2] = target: T1, Tubulin (Homo sapiens) (UniProt P68371+Q9H4B7+P0DPH7+P68366+Q13509+Q71U36+P04350+Q3ZCM7+P07437+P68363+Q9BQE3+Q6PEY2+Q13885+Q9BVA1+Q9BUF5); assay: Binding affinity to tubulin (unknown origin) assessed as increase complex formation with compound by SPR analysis; type: protein-complex assay
In short: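 Biotin-tubulin (50 µg/mL) captured on a streptavidin chip to about 3,000 RU, with remaining sites blocked by biocytin and a free flow cell as reference. Compound injected at different concentrations in HBS-EP+ (pH 7.4) at 25 °C. KD obtained from steady-state fitting.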

NCI-H1975 [3] = assay: Antiproliferative activity against human NCI-H1975 cells assessed as reduction in cell viability after 72 hrs by MTS assay; type: functional, cell-based; details: NCI-H1975, 72 h
In short: (§2)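 Cells plated at 2000/well, cultured overnight, then exposed to a range of compound concentrations for 72 h. MTS reagent added for 1–4 h at 37 °C and absorbance read at 490 nm. Cultured in RPMI 1640 or DMEM with 10% heat-inactivated FBS under 5% CO2. Data are the mean of three determinations.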

NCI-H1975 [4] = assay: Cell cycle arrest in human NCI-H1975 cells assessed as increase in cell population at sub-G1 phase after 24 hrs by propidium iodide-staining based flow cytometry; type: functional
In short: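 Cells treated for 24 h, then trypsinized and fixed overnight in ice-cold 70% ethanol. Stained for 30 min with propidium iodide (10 µg/mL) plus RNase (20 µg/mL), and DNA content measured by flow cytometry. Mean ± SD.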

[5] = Cytotoxicity against human bronchial epithelial cells assessed as reduction in cell viability after 72 hrs by MTS assay; type: cell-based; in short: as §1
HCT-116 = assay: Antiproliferative activity against human HCT116 cells assessed as reduction in cell viability after 72 hrs by MTS assay; type: functional, cell-based; details: HCT-116, 72 h; in short: as §2
[6] = Antiproliferative activity against human KB/VCR cells assessed as reduction in cell viability after 72 hrs by MTS assay; type: functional, cell-based; in short: as §2
[7] = Selectivity index, ratio of IC50 for human KBtax cells to IC50 for human KB cells; type: functional
MDA-MB-231 = assay: Antiproliferative activity against human MDA-MB-231 cells assessed as reduction in cell viability after 72 hrs by MTS assay; type: functional, cell-based; details: MDA-MB-231, 72 h; in short: as §2
Hs-578T = assay: Antiproliferative activity against human Hs578T cells assessed as reduction in cell viability after 72 hrs by MTS assay; type: functional, cell-based; in short: as §2
CCRF-CEM = assay: Antiproliferative activity against human CCRF-CEM cells assessed as reduction in cell viability after 72 hrs by MTS assay; type: functional, cell-based; in short: as §2
OVCAR-3 = assay: Antiproliferative activity against human OVCAR3 cells assessed as reduction in cell viability after 72 hrs by MTS assay; type: functional, cell-based; details: OVCAR-3, 72 h; in short: as §2
[8] = Selectivity index, ratio of IC50 for human KB/VCR cells to IC50 for human KB cells; type: functional
BT-549 = assay: Antiproliferative activity against human BT549 cells assessed as reduction in cell viability after 72 hrs by MTS assay; type: functional, cell-based; details: BT-549, 72 h; in short: as §2
NCI-H1975 [9] = assay: Induction of apoptosis in human NCI-H1975 cells assessed as PARP cleavage at 40 nM by immunoblotting analysis; type: functional, cell-based; details: TDE = time-dependent effect
CL1-0 = assay: Induction of cell cycle arrest in human CL1-0 cells assessed as accumulation at mitotic phase after 24 hrs by high content imaging analysis; type: functional, cell-based
In short: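 Cells exposed for 24 h, stained for phospho-histone H3 (S10), and imaged by high-content imaging. Mitotic index taken as the fraction of p-HH3-positive cells. Mean ± SD.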

[10] = Antiproliferative activity against human CCRF-CEM/VBL cells assessed as reduction in cell viability after 72 hrs by MTS assay; type: functional, cell-based; in short: as §2
PC-9 = assay: Antiproliferative activity against human PC9 cells assessed as reduction in cell viability after 72 hrs by MTS assay; type: functional, cell-based; details: PC-9, 72 h; in short: as §2
[11] = Selectivity index, ratio of IC50 for human CCRF-CEM/VBL cells to IC50 for human CCRF-CEM cells; type: functional
Tubulin (Homo sapiens) [12] = target: T1, Tubulin (Homo sapiens); assay: Binding affinity to tubulin (unknown origin) assessed as reduction in colchicine fluorescence after 1 hr in presence of colchicine by fluorescence based assay; type: protein-complex assay
In short: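 Tubulin (3 µM) mixed with colchicine (3 µM) and incubated with varying compound concentrations in PEM buffer, pH 6.9, for 1 h at 37 °C. Fluorescence read at ex 365/em 435 nm; mean ± SD.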

Tubulin (Homo sapiens) [13] = target: T1, Tubulin (Homo sapiens); assay: Induction of microtubule depolymerization in human CL1-0 cells at 20 nM after 6 hrs by DAPI staining based DAPI staining based confocal microscopic analysis; type: cell-based
In short: (§3)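 Cells exposed for 6 h, fixed in 3.7% paraformaldehyde, permeabilized with 0.1% Triton X-100. Stained with anti-α-tubulin (1:1000) overnight at 4 °C, FITC secondary 1 h at 37 °C, nuclei counterstained with DAPI. Imaged by confocal laser scanning microscopy.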

[14] = Antiproliferative activity against human KBtax cells assessed as reduction in cell viability after 72 hrs by MTS assay; type: functional, cell-based; in short: as §2
[15] = Antiproliferative activity against human 37T cells assessed as reduction in cell viability after 72 hrs by MTS assay; type: functional, cell-based; in short: as §2
NCI-H1975 [16] = assay: Antiproliferative activity against human NCI-H1975 cells assessed as reduction in colony formation after 14 days by crystal violet staining based assay; type: functional, cell-based
In short: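 Seeded at 1000 cells/well, cultured overnight, then treated with 12.5–200 nM for 14 days. Colonies fixed in 3.7% paraformaldehyde, stained with 0.04% crystal violet and dissolved in DMSO, then absorbance read at 590 nm. Mean ± SD.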

KB = assay: Antiproliferative activity against human KB cells assessed as reduction in cell viability after 72 hrs by MTS assay; type: functional, cell-based; in short: as §2
Homo sapiens [17] = organism: Homo sapiens; assay: Induction of morphological changes in human KBtax cells assessed as disruption of mitotic spindle arrangement at 30 nM after 6 hrs by DAPI staining based confocal microscopic analysis; type: functional, cell-based; in short: as §3
Homo sapiens [18] = organism: Homo sapiens; assay: Induction of apoptosis in human KBtax cells assessed as cleaved caspase-9 at 30 to 60 nM after 24 hrs by immunoblotting analysis; type: functional, cell-based
[19] = Toxicity in Balb/c mouse xenografted with human KBtax cells assessed as serum AST level at 8 mg/kg, ip administered 3 times per week and measured after 21 days (reference value: 94.2 +/- 12.5 IU/L); type: organism-based; details: in vivo, 504 h
[20] = Toxicity in Balb/c mouse xenografted with human MDA-MB-231 cells assessed as effect on body mass at 4 to 8 mg/kg, ip administered 3 times per week for 35 days; type: organism-based; details: in vivo, 840 h
In short: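 MDA-MB-231 tumors established in right flank of 6-week-old BALB/c nude mice; once established, 4 or 8 mg/kg compound in DMSO, or DMSO vehicle, injected intraperitoneally three times weekly. Body mass measured before each injection.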

SMILES | IC50 (NCI-H1975 [3]) [nM] | IC50 [6] [nM] | Ratio IC50 [7] | IC50 (MDA-MB-231) [nM] | IC50 (Hs-578T) [nM] | IC50 (CCRF-CEM) [nM] | Ratio IC50 [8] | IC50 (BT-549) [nM] | IC50 [10] [nM] | Ratio IC50 [11] | IC50 [14] [nM] | IC50 [15] [nM] | IC50 (KB) [nM] | further results
CCOC(=O)c1ccc2nc(-c3ccccc3)cc(O)c2c1 | 33 | 37 | 0.81 | 55 | 41 | 45 | 1 | 33 | 44 | 0.97 | 30 | 34 | 37 | IC50 [1]: > 10000 nM; Activity (Tubulin (Homo sapiens) [2]): Dose-dependent effect; Activity (NCI-H1975 [4]): Dose-dependent effect; IC50 [5]: > 10000 nM; IC50 (HCT-116): 50 nM; IC50 (OVCAR-3): 28 nM; Activity (NCI-H1975 [9]): Tde; Activity (CL1-0): Dose-dependent effect; IC50 (PC-9): 17 nM; Activity (Tubulin (Homo sapiens) [12]): Dose-dependent effect; Activity (Tubulin (Homo sapiens) [13]): Active; Activity (NCI-H1975 [16]): Active
CCOC(=O)c1ccc2[nH]c(-c3cccc(F)c3)cc(=O)c2c1 | 24 | 35 | 0.88 | 35 | 34 | 20 | 1 | 21 | 16 | 0.8 | 30 | 22 | 34 | Activity (Homo sapiens [17]): Active; Activity (Homo sapiens [18]): Active; Activity [19]: 120.7 IU/L; Activity [20]: Non-Toxic
